Experimental data pooled from the literature.
Lines come from different studies, so protocols differ.
CTSL: Procathepsin L (CTSL, Homo sapiens, UniProt P07711)

| SMILES | target | assay | conditions | quantity | result |
| --- | --- | --- | --- | --- | --- |
| C=CC(C)(C)c1cc(/C=C/C(=O)c2ccc(O)cc2)c(OC)cc1O | CTSL | enzyme activity, inhibitor | 100 µM | remaining activity | 95.1% |
| Nc1ncnc2c1ncn2[C@@H]1O[C@H](COP(=O)(O)OP(=O)(O)OP(=O)(O)OP(=O)(O)OP(=O)(O)OC[C@H]2O[C@@H](n3cnc4c(N)ncnc43)[C@H](O)[C@@H]2O)[C@@H](O)[C@H]1O | Oxidized purine nucleoside triphosphate hydrolase (NUDT1, Homo sapiens, UniProt P36639) | enzyme activity, substrate |  | Km | 26 µM |
| N=c1c[n+](N2CCOCC2)[n-]o1 | NAD-dependent protein deacetylase sirtuin-1 (SIRT1, Homo sapiens, UniProt Q96EB6) | enzyme activity, inhibitor |  | KI (inactivation) | 27 µM |
| Cc1cc([C@@H](C)Nc2ccccc2C(=O)O)c2nc(N3CCC(F)(F)CC3)c(C#N)c(=O)n2c1 | Serine/threonine-protein kinase STK11 (STK11, Homo sapiens, UniProt Q15831) | binding, competition with immobilised ligand | 1 µM | remaining binding | 92% |
| Oc1ncnc2[nH]ncc12 | Xanthine dehydrogenase/oxidase (XDH, Bos taurus, UniProt P80457) | enzyme activity, inhibitor, absorbance | 53 µg/mL | inhibition | 100% |
| O=Cc1nccc2c1[nH]c1ccccc12 | CTSL | enzyme activity, inhibitor | 100 µM | remaining activity | 150% |
| C=CC(=O)N1CCC(COCC(=O)N2CCN(c3nc(-c4cnc(N)nc4C(F)F)nc(N4CCOC[C@@H]4C)n3)CC2)CC1 | Ephrin type-B receptor 1 (EPHB1, Homo sapiens, UniProt P54762) | binding, competition with immobilised ligand | 1 µM | remaining binding | 100% |
| COc1cc(-c2cncc3c2CN(C)Cc2cc(N4CCNCC4)ccc2-3)cc(OC)c1OC | Tau-tubulin kinase 2 (TTBK2, Homo sapiens, UniProt Q6IQ55) | enzyme activity, inhibitor | 1 µM | remaining activity | 104% |
| CC(C)=CCC(O)C1=CC(=O)c2c(O)ccc(O)c2C1=O (stereo not shown) | CTSL | enzyme activity, inhibitor | 100 µM | remaining activity | 113% |
| CNc1ncc2c(/C=C/C(=O)N3CCC(OC)CC3)nn(Cc3cccc(C(F)(F)F)c3)c2n1 | Tyrosine-protein kinase Blk (BLK, Homo sapiens, UniProt P51451) | enzyme activity, inhibitor, radiometric | 1 µM | remaining activity | 84% |
